In ChEMBL document CHEMBL1129660, “Studies on 6-aminoquinolones: synthesis and antibacterial evaluation of 6-amino-8-methylquinolones” (J Med Chem, 1996):
In brackets after ≈: the same amount, converted by molar mass.

Assays:
Assay type in all cases: functional
Enterobacter cloacae = test: Antibacterial activity tested against Enterobacter cloacae OMNFI 174
Staphylococcus aureus [1] = test: Antibacterial activity against Staphylococcus aureus MPR 5
Method in brief: (§1)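 MICs (µg/mL) determined by conventional agar dilution against a panel of eight Gram-negative and five Gram-positive reference strains.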

Escherichia coli [2] = test: Antibacterial activity tested against Escherichia coli ATCC 8739; method in brief: as §1
[3] = test system: Staphylococcus epidermidis; test: Antibacterial activity tested against Staphylococcus epidermidis HCF Berset C; method in brief: as §1
[4] = Geometric mean of antibacterial activity (Gram -ve bacteria) of the compound
Method in brief: (§2)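 Geometric means calculated from agar-dilution MICs (µg/mL), taken separately across the five Gram-positive and the eight Gram-negative panel strains.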

Pseudomonas aeruginosa = test: Antibacterial activity tested against P. ae (Pseudomonas aeruginosa) ATCC 9027; method in brief: as §1
[5] = test system: Staphylococcus epidermidis; test: Antibacterial activity tested against Staphylococcus epidermidis CPHL A2; method in brief: as §1
Klebsiella pneumoniae = test: Antibacterial activity tested against Klebsiella pneumoniae (Klebsiella pneumoniae) ATCC 10031; method in brief: as §1
Proteus vulgaris = test: Antibacterial activity tested against Proteus vulgaris CNUR 5; method in brief: as §1
Shigella = test: Antibacterial activity tested against Shigella enteritidis; method in brief: as §1
Bacteria = test: Geometric mean of antibacterial activity (Gram +ve bacteria) of the compound; method in brief: as §2
Staphylococcus aureus [6] = test: Antibacterial activity against Staphylococcus aureus ATCC 6538; method in brief: as §1
Escherichia coli [7] = test: Antibacterial activity tested against Escherichia coli ISF 432; method in brief: as §1
Enterococcus faecalis [8] = test: Antibacterial activity tested against Streptococcus faecalis LEP Br; method in brief: as §1
Providencia stuartii = test: Antibacterial activity tested against Providencia stuartii CNUR 5; method in brief: as §1
Enterococcus faecalis [9] = test: Antibacterial activity tested against Enterococcus faecalis; Range is 0.25-0.5 ug/mL
Escherichia coli [10] = test: Inhibitory activity against gyrase supercoiling activity from Escherichia coli
Method in brief: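 Inhibition of DNA gyrase supercoiling activity, by a previously described protocol with slight modifications. IC50 derived by densitometric quantification of the supercoiled DNA peak in an agarose gel.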

Enterococcus faecium [11] = test: Antibacterial activity tested against Enterococcus faecium; Range is 0.5-2 ug/mL
Staphylococcus aureus [12] = test: Antibacterial activity tested against Staphylococcus aureus; Range is 0.06-0.13 ug/mL
Staphylococcus aureus [13] = test: Antibacterial activity tested against Staphylococcus aureus Methicillin-and Ciprofloxacin resistants; Range is 4-8 ug/mL
Streptococcus pneumoniae = test: Antibacterial activity tested against Streptococcus pneumoniae; Range is 1-2 ug/mL
Enterococcus faecalis [14] = test: Antibacterial activity tested against Enterococcus faecalis
Enterococcus faecium [15] = test: Antibacterial activity tested against Enterococcus faecium
Staphylococcus aureus [16] = test: Antibacterial activity tested against Staphylococcus aureus Methicillin-and Ciprofloxacin resistants; Range is 2-8 ug/mL

MIC (Enterobacter cloacae) [µg/mL] | MIC (Staphylococcus aureus [1]) [µg/mL] | MIC (Escherichia coli [2]) [µg/mL] | MIC [3] [µg/mL] | MIC [5] [µg/mL] | MIC (Klebsiella pneumoniae) [µg/mL] | MIC (Proteus vulgaris) [µg/mL] | MIC (Shigella) [µg/mL] | MIC (Staphylococcus aureus [6]) [µg/mL] | MIC (Escherichia coli [7]) [µg/mL] | MIC (Enterococcus faecalis [8]) [µg/mL] | MIC (Providencia stuartii) [µg/mL] | SMILES | Geometric mean [4] | MIC (Pseudomonas aeruginosa) [µg/mL] | Geometric mean (Bacteria) | also measured
8 (≈ 20.7 µM) | 4 (≈ 10.4 µM) | 16 (≈ 41.4 µM) | 4 (≈ 10.4 µM) | 2 (≈ 5.18 µM) | 16 (≈ 41.4 µM) | 64 (≈ 166 µM) | 1 (≈ 2.59 µM) | 4 (≈ 10.4 µM) | 4 (≈ 10.4 µM) | 16 (≈ 41.4 µM) | 32 (≈ 82.8 µM) | Cc1c(N2CCN(C)CC2)c([N+](=O)[O-])cc2c(=O)c(C(=O)O)cn(C3CC3)c12 | 13.454 | 64 (≈ 166 µM) | 4.595 | 
64 (≈ 166 µM) | 2 (≈ 5.19 µM) | 32 (≈ 83 µM) | 4 (≈ 10.4 µM) | 4 (≈ 10.4 µM) | 64 (≈ 166 µM) | 64 (≈ 166 µM) | 64 (≈ 166 µM) | 32 (≈ 83 µM) | 2 (≈ 5.19 µM) | 32 (≈ 83 µM) | 64 (≈ 166 µM) | Cc1c(N2CCC(C)CC2)c([N+](=O)[O-])cc2c(=O)c(C(=O)O)cn(C3CC3)c12 | 38.054 | 64 (≈ 166 µM) | 8 | 
64 (≈ 173 µM) | 1 (≈ 2.71 µM) | 1 (≈ 2.71 µM) | 4 (≈ 10.8 µM) | 2 (≈ 5.41 µM) | 0.5 (≈ 1.35 µM) | > 128 | 64 (≈ 173 µM) | 1 (≈ 2.71 µM) | 0.5 (≈ 1.35 µM) | 32 (≈ 86.6 µM) | 16 (≈ 43.3 µM) | CNc1cc2c(=O)c(C(=O)O)cn(C3CC3)c2c(C)c1N1CCC(C)CC1 | 11.313 | > 128 | 3.031 | 
0.125 (≈ 0.364 µM) | 4 (≈ 11.6 µM) | 0.125 (≈ 0.364 µM) | 4 (≈ 11.6 µM) | 4 (≈ 11.6 µM) | 0.03 (≈ 0.0874 µM) | 64 (≈ 186 µM) | 0.125 (≈ 0.364 µM) | 4 (≈ 11.6 µM) | 0.06 (≈ 0.175 µM) | 32 (≈ 93.2 µM) | 2 (≈ 5.82 µM) | CN1CCN(c2nc3c(cc2N)c(=O)c(C(=O)O)cn3C2CC2)CC1 | 0.416 | 2 (≈ 5.82 µM) | 6.063 | 
0.25 (≈ 0.761 µM) | 64 (≈ 195 µM) | 0.25 (≈ 0.761 µM) | 16 (≈ 48.7 µM) | 16 (≈ 48.7 µM) | 0.25 (≈ 0.761 µM) | 32 (≈ 97.5 µM) | 0.25 (≈ 0.761 µM) | 64 (≈ 195 µM) | 0.03 (≈ 0.0914 µM) | 128 (≈ 390 µM) | 32 (≈ 97.5 µM) | Nc1cc2c(=O)c(C(=O)O)cn(C3CC3)c2cc1N1CCNCC1 | 0.836 | 2 (≈ 6.09 µM) | 42.224 | 

SMILES | MIC (Enterobacter cloacae) [µg/mL] | MIC (Staphylococcus aureus [1]) [µg/mL] | MIC (Escherichia coli [2]) [µg/mL] | MIC [3] [µg/mL] | MIC [5] [µg/mL] | MIC (Klebsiella pneumoniae) [µg/mL] | MIC (Proteus vulgaris) [µg/mL] | MIC (Shigella) [µg/mL] | MIC (Staphylococcus aureus [6]) [µg/mL] | MIC (Escherichia coli [7]) [µg/mL] | MIC (Enterococcus faecalis [8]) [µg/mL] | MIC (Providencia stuartii) [µg/mL] | Geometric mean [4] | MIC (Pseudomonas aeruginosa) [µg/mL] | Geometric mean (Bacteria) | also measured
Cc1c(N2CCOCC2)c(N)cc2c(=O)c(C(=O)O)cn(C3CC3)c12 | 0.125 (≈ 0.364 µM) | 0.125 (≈ 0.364 µM) | 0.03 (≈ 0.0874 µM) | 0.125 (≈ 0.364 µM) | 0.25 (≈ 0.728 µM) | 0.03 (≈ 0.0874 µM) | 8 (≈ 23.3 µM) | 0.125 (≈ 0.364 µM) | 0.125 (≈ 0.364 µM) | 0.03 (≈ 0.0874 µM) | 1 (≈ 2.91 µM) | 0.5 (≈ 1.46 µM) | 0.189 | 1 (≈ 2.91 µM) | 0.218 | MIC (Enterococcus faecalis [9]): 0.25 µg/mL (≈ 0.728 µM); IC50 (Escherichia coli [10]): 5.64 µg/mL (≈ 16.4 µM); MIC (Enterococcus faecium [11]): 0.5 µg/mL (≈ 1.46 µM); MIC (Staphylococcus aureus [12]): 0.06 µg/mL (≈ 0.175 µM); MIC (Staphylococcus aureus [13]): 4 µg/mL (≈ 11.6 µM); MIC (Streptococcus pneumoniae): 1 µg/mL (≈ 2.91 µM)
Cc1c(N2CCNCC2)c(N)cc2c(=O)c(C(=O)O)cn(C3CC3)c12 | 0.06 (≈ 0.175 µM) | 4 (≈ 11.7 µM) | 0.03 (≈ 0.0876 µM) | 8 (≈ 23.4 µM) | 4 (≈ 11.7 µM) | 0.03 (≈ 0.0876 µM) | 4 (≈ 11.7 µM) | 0.03 (≈ 0.0876 µM) | 2 (≈ 5.84 µM) | 0.03 (≈ 0.0876 µM) | 16 (≈ 46.7 µM) | 2 (≈ 5.84 µM) | 0.158 | 1 (≈ 2.92 µM) | 5.28 | 
Cc1c(N2CCSCC2)c(N)cc2c(=O)c(C(=O)O)cn(C3CC3)c12 | 0.25 (≈ 0.696 µM) | 0.06 (≈ 0.167 µM) | 0.25 (≈ 0.696 µM) | 0.125 (≈ 0.348 µM) | 0.125 (≈ 0.348 µM) | 0.02 (≈ 0.0556 µM) | 32 (≈ 89 µM) | 0.125 (≈ 0.348 µM) | 0.06 (≈ 0.167 µM) | 0.03 (≈ 0.0835 µM) | 0.5 (≈ 1.39 µM) | 2 (≈ 5.56 µM) | 0.362 | 1 (≈ 2.78 µM) | 0.123 | IC50 (Escherichia coli [10]): 1.42 µg/mL (≈ 3.95 µM); MIC (Staphylococcus aureus [12]): 0.06 µg/mL (≈ 0.167 µM); MIC (Streptococcus pneumoniae): 1 µg/mL (≈ 2.78 µM); MIC (Enterococcus faecalis [14]): 0.5 µg/mL (≈ 1.39 µM); MIC (Enterococcus faecium [15]): 2 µg/mL (≈ 5.56 µM); MIC (Staphylococcus aureus [16]): 2 µg/mL (≈ 5.56 µM)
